Results reported in ChEMBL document CHEMBL1121879, “In vitro activity of 2-alkyl-3-hydroxy-1,4-naphthoquinones against Theileria parva” (1981).
Converted amounts (≈) assume the structure as drawn.

What follows are compounds tested on Theileria parva (assay: In vitro concentration required to reduce the proportion of schizont infected cells in the culture to 50% of that of untreated control in the 48 hr incubation period). Details: read-out: ED50 (the source's name).
Assay type: functional
Method in brief: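 T. parva-infected cell cultures were exposed to fourfold serial dilutions of each drug for 48 h, and the proportion of schizont-infected cells was compared with untreated controls. ED50 was expressed in mg/L, with at least two tests per compound.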
`O=C1C(=O)c2ccccc2C(O)=C1NC(=O)C1CCCCC1` was tested, and the EC50 was over 10 µg/mL. Compound `CCCCCCCCCCCCCCCCCC1=C(O)C(=O)c2ccccc2C1=O` has an EC50 of 0.01 µg/mL (≈ 0.0242 µM). `O=C1C(=O)c2ccccc2C(O)=C1CCCCC1CCCCC1` showed an EC50 of 0.06 µg/mL (≈ 0.192 µM). `O=C1C(=O)c2ccccc2C(O)=C1CCC1CCCCC1` was tested, and the EC50 was 0.08 µg/mL (≈ 0.281 µM). In the case of `NC1=C(CC2CCCCC2)C(=O)c2ccccc2C1=O`, the EC50 is reported as over 10 µg/mL. In the case of `O=C1C(Cl)=C(CC2CCCCC2)C(=O)c2ccccc21`, the EC50 is reported as over 10 µg/mL. For `O=C1C(=O)c2ccccc2C(O)=C1C1CC2CCC1C2` (centres undefined), the EC50 was 0.06 µg/mL (≈ 0.224 µM). `O=C1C(=O)c2ccccc2C(O)=C1CC1CCCCC1` showed an EC50 of 0.03 µg/mL (≈ 0.111 µM). Compound `CCCCCCCCCCCCCCC1=C(O)C(=O)c2ccccc2C1=O` has an EC50 of 0.006 µg/mL (≈ 0.0162 µM). `CCCCCCCCCCCCC1=C(O)C(=O)c2ccccc2C1=O` was tested, and the EC50 was 0.05 µg/mL (≈ 0.146 µM). `CC(=O)OC1=C(CC2CCCCC2)C(=O)c2ccccc2C1=O` gave an EC50 of 1 µg/mL (≈ 3.2 µM). For `O=C1C(=O)c2ccccc2C(O)=C1C1CC1`, the EC50 was 10 µg/mL (≈ 46.7 µM). `O=C1C(=O)c2ccccc2C(O)=C1SC1CCCCC1` was tested, and the EC50 was 6.5 µg/mL (≈ 22.5 µM). In the case of `O=C1C(O)=C(C2C=CCCC2)C(=O)c2ccccc21` (centres undefined), the EC50 is reported as 1.5 µg/mL (≈ 5.9 µM). `O=C1C(=O)c2ccccc2C(O)=C1CSC1CCCCC1` showed an EC50 of over 10 µg/mL. Compound `O=C1C(=O)c2ccccc2C(O)=C1C1CCCCCCC1` has an EC50 of 0.007 µg/mL (≈ 0.0246 µM). Work on `CCCCCCCCCCCCCC1=C(O)C(=O)c2ccccc2C1=O` yielded an EC50 of 0.006 µg/mL (≈ 0.0168 µM). `O=C1C(O)=C(CCCCCCCCCCC2=C(O)C(=O)c3ccccc3C2=O)C(=O)c2ccccc21` gave an EC50 of 10 µg/mL (≈ 20.6 µM). `O=C1C(=O)c2ccccc2C(O)=C1c1ccccc1` showed an EC50 of over 10 µg/mL. For `O=C1C(=O)c2ccccc2C(O)=C1CCCC1CCCCC1`, the EC50 was 0.06 µg/mL (≈ 0.201 µM). In the case of `CCCCCCCCCCCCCCCCC1=C(O)C(=O)c2ccccc2C1=O`, the EC50 is reported as 0.01 µg/mL (≈ 0.0251 µM). `O=C1C(=O)c2ccccc2C(O)=C1CCCCCCCC1CCCCC1` was tested, and the EC50 was 0.05 µg/mL (≈ 0.141 µM). Work on `COc1ccc2c(c1)C(=O)C(C1CCCCCC1)=C(O)C2=O` yielded an EC50 of over 10 µg/mL. In the case of `CCCCCCCCCCCCCCCC1=C(O)C(=O)c2ccccc2C1=O`, the EC50 is reported as 0.01 µg/mL (≈ 0.026 µM). `O=C1C(=O)c2ccccc2C(O)=C1C1CCCCCCCCCCC1` showed an EC50 of 0.09 µg/mL (≈ 0.264 µM). `O=C1C(O)=C(CCCCCC2=C(O)C(=O)c3ccccc3C2=O)C(=O)c2ccccc21` showed an EC50 of over 10 µg/mL. For `O=C1C(O)=C(NCC2CCCCC2)C(=O)c2ccccc21`, the EC50 was over 10 µg/mL. With `O=C1C(O)=C(C2CCC(C3CCCCC3)CC2)C(=O)c2ccccc21` (centres undefined) the EC50 was 0.006 µg/mL (≈ 0.0177 µM). In the case of `O=C1C(O)=C(CCCCCCCCC2=C(O)C(=O)c3ccccc3C2=O)C(=O)c2ccccc21`, the EC50 is reported as 1 µg/mL (≈ 2.18 µM). `O=C1C(=O)c2ccccc2C(O)=C1C1CCCOC1` (centres undefined) was tested, and the EC50 was 6.8 µg/mL (≈ 26.3 µM). Work on `O=C1C(=O)c2ccccc2C(O)=C1C1CCC1` yielded an EC50 of 10 µg/mL (≈ 43.8 µM). Work on `O=C1C(=O)c2ccccc2C(O)=C1C1CCCC1` yielded an EC50 of 3.7 µg/mL (≈ 15.3 µM). Work on `O=C1C(=O)c2ccccc2C(O)=C1CCCCCC1CCCCC1` yielded an EC50 of 0.03 µg/mL (≈ 0.0919 µM). Work on `O=C1C(=O)c2ccccc2C(O)=C1C1CCCCCC1` yielded an EC50 of 0.01 µg/mL (≈ 0.037 µM). Compound `CCCCCCCCCC1=C(O)C(=O)c2ccccc2C1=O` has an EC50 of 0.13 µg/mL (≈ 0.433 µM). `O=C1C(O)=C(CCCCCCC2=C(O)C(=O)c3ccccc3C2=O)C(=O)c2ccccc21` gave an EC50 of over 10 µg/mL. Work on `CCCCCC1=C(O)C(=O)c2ccccc2C1=O` yielded an EC50 of 1 µg/mL (≈ 4.09 µM). For `O=C1C(O)=C(CCCCCCCCC2CCCCC2)C(=O)c2ccccc21` [MENOCTONE], the EC50 was 0.06 µg/mL (≈ 0.163 µM). Work on `O=C1C(O)=C(C2CCCCC2)C(=O)c2ccccc21` [PARVAQUONE] yielded an EC50 of 0.006 µg/mL (≈ 0.0234 µM).
